Experimental data taken from ChEMBL document CHEMBL1140112, “Desferrithiocin analogues and nephrotoxicity” (J Med Chem, 2008).

What was measured:
[1] = tested on: Rattus norvegicus; experiment: Nephrotoxicity in non-iron-overloaded Sprague-Dawley rat at 300 umol/kg, po; assay type: toxicity, organism-based; conditions: in vivo
Procedure, shortened: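 Male Sprague-Dawley rats (400-450 g), not iron-overloaded, bile duct-cannulated, each given a single 300 µmol/kg oral gavage dose.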

[2] = tested on: Rattus norvegicus; experiment: Iron-clearing efficiency in non-iron-overloaded Sprague-Dawley rat at 300 umol/kg, po after 24 hrs relative to control; assay type: functional
Procedure, shortened: (§1)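 Non-iron-overloaded, bile duct-cannulated male Sprague-Dawley rats (400-450 g) got a single 300 µmol/kg dose by oral gavage, as the monosodium salt in distilled water. Bile was collected at 3 h intervals for 24 h and urine at 24 h, with iron by atomic absorption. ICE = treated minus control iron excretion, divided by theoretical output (2:1 complex), as %. n = 3-8; mean ± SEM.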

[3] = tested on: Rattus norvegicus; experiment: Iron-clearing efficiency in non-iron-overloaded Sprague-Dawley rat assessed as bile iron excretion at 300 umol/kg, po relative to control; assay type: functional; procedure, shortened: as §1
[4] = tested on: Rattus norvegicus; experiment: Iron-clearing efficiency in non-iron-overloaded Sprague-Dawley rat assessed as urine iron excretion at 300 umol/kg, po relative to control; assay type: functional; procedure, shortened: as §1
[5] = Apparent partition coefficient, log P at pH 7.4 by shake flask method; assay type: physicochemical; conditions: octanol/water; for logD: read-out: LogD7.4
Procedure, shortened: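 Apparent partition between octanol and water, expressed as log of the fraction in the octanol layer (log P_app); direct shake-flask method in Tris buffer, pH 7.4.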

[6] = tested on: Sapajus apella; experiment: Iron-clearing efficiency in iron-overloaded Cebus apella at 150 umol/kg, po relative to control; assay type: functional
Procedure, shortened: (§2)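 Iron-overloaded Cebus apella were dosed once by oral gavage with the monosodium salt (free acid plus 1 equiv NaOH in distilled water; one ligand in 40% Cremophor RH-40/water). Feces and urine were collected at 24 h intervals from 4 d pre-drug to 5 d post-drug, and iron was read by flame AAS. ICE = 2-day post-drug iron minus mean 4-day baseline, divided by theoretical output (2:1 complex), as %. Mean ± SEM.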

[7] = tested on: Sapajus apella; experiment: Iron-clearing efficiency in iron-overloaded Cebus apella assessed as urine iron excretion at 150 umol/kg, po relative to control; assay type: functional; procedure, shortened: as §2
[8] = tested on: Sapajus apella; experiment: Iron-clearing efficiency in iron-overloaded Cebus apella assessed as bile iron excretion at 150 umol/kg, po relative to control; assay type: functional

SMILES: CCCCOc1ccc(O)c(C2=N[C@@](C)(C(=O)[O-])CS2)c1.[Na+]
- Activity [1]: Toxic
- Activity [2]: 21%
- Activity [3]: 99%
- Activity [4]: 1%
- LogD7.4 [5]: 0.94

SMILES: CCCCCCCCOc1ccc(O)c(C2=N[C@@](C)(C(=O)[O-])CS2)c1.[Na+]
- Activity [2]: 4%
- Activity [3]: 97%
- Activity [4]: 3%
- LogD7.4 [5]: 1.56

SMILES: COCCOCCOCCOc1ccc(C2=N[C@@](C)(C(=O)[O-])CS2)c(O)c1.[Na+]
- Activity [6]: 25.4%
- Activity [7]: 4%
- Activity [2]: 5.5%
- Activity [3]: 90%
- Activity [4]: 10%
- Activity [8]: 96%

SMILES: C[C@]1(C(=O)[O-])CSC(c2cc(O)ccc2O)=N1.[Na+]
- Activity [6]: 12.6%
- Activity [7]: 12%
- Activity [2]: 1%
- Activity [3]: 99%
- Activity [4]: 1%
- Activity [8]: 88%
- logD [5]: -1.14

SMILES: CCCCOc1ccc(C2=N[C@@](C)(C(=O)[O-])CS2)c(O)c1.[Na+]
- Activity [1]: Toxic
- Activity [2]: 13.1%
- Activity [3]: 98%
- Activity [4]: 2%
- LogD7.4 [5]: 1.02

SMILES: CCCCCCCCOc1ccc(C2=N[C@@](C)(C(=O)[O-])CS2)c(O)c1.[Na+]
- Activity [2]: 6.4%
- Activity [3]: 94%
- Activity [4]: 6%
- LogD7.4 [5]: 1.53

SMILES: CCCCCCCCOc1cc(O)c(C2=N[C@@](C)(C(=O)[O-])CS2)cc1OCCCCCCCC.[Na+]
- Activity [2]: <0.5%
- LogD7.4 [5]: 2.05

SMILES: COc1ccc(C2=N[C@@](C)(C(=O)[O-])CS2)c(O)c1.[Na+]
- Activity [6]: 24.4%
- Activity [7]: 9%
- Activity [2]: 6.6%
- Activity [3]: 98%
- Activity [4]: 2%
- Activity [8]: 91%

SMILES: COc1ccc(O)c(C2=N[C@@](C)(C(=O)[O-])CS2)c1.[Na+]
- Activity [6]: 18.9%
- Activity [7]: 6%
- Activity [2]: 6.3%
- Activity [3]: 95%
- Activity [4]: 5%
- Activity [8]: 94%
- logD [5]: -0.61

SMILES: CCOc1ccc(C2=N[C@@](C)(C(=O)[O-])CS2)c(O)c1.[Na+]
- Activity [2]: 18%
- Activity [3]: 100%
- Activity [4]: 0%
- LogD7.4 [5]: -0.04

SMILES: C[C@]1(C(=O)[O-])CSC(c2ccc(O)cc2O)=N1.[Na+] [DEFERITRIN SODIUM]
- Activity [6]: 16.8%
- Activity [7]: 12%
- Activity [2]: 1.1%
- Activity [3]: 100%
- Activity [4]: 0%
- Activity [8]: 88%
